Assays:
[1] = Cytotoxicity against human A549 cells assessed as reduction in cell viability by Celltiter-Glo assay; format: cell-based
How it was run: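 Low-passage A549 cells seeded at 5000/well 24 h ahead, then exposed for 48 h to 3-fold serial compound dilutions in fresh media without virus. Viability read by CellTiter-Glo luminescence and normalized to medium-only cells. CC50 from logistic regression fit of dose-response curves.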

[2] = system: envelope glycoprotein of Zaire Ebolavirus; assay: Selectivity index, ratio of CC50 for human A549 cells to IC50 for inhibition of envelope glycoprotein in HIV pseudotyped Zaire Ebolavirus infected in human A549 cells assessed as reduction in virus entry; format: toxicity, cell-based; conditions: read-out: Ratio CC50/IC50
How it was run: (§1)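 IC50 wells also got HIV luciferase pseudovirions bearing MARV GP or EBOV GP, read by luciferase. CC50 wells got fresh media, read by CellTiter-Glo. Both values come from logistic dose-response fits, and the index is CC50 divided by IC50.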

[3] = system: envelope glycoprotein of Marburgvirus; assay: Selectivity index, ratio of CC50 for human A549 cells to IC50 for inhibition of envelope glycoprotein in HIV pseudotyped Marburgvirus infected in human A549 cells assessed as reduction in virus entry; format: toxicity, cell-based; conditions: read-out: Ratio CC50/IC50; how it was run: as §1
[4] = Inhibition of envelope glycoprotein in HIV pseudotyped Zaire Ebolavirus infected in human A549 cells assessed as reduction in virus entry measured after 48 hrs by luciferase reporter gene assay; format: cell-based; conditions: A549, 48 h
How it was run: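 A549 cells (5000/well, seeded 24 h prior) incubated 48 h with 3-fold serial compound dilutions premixed with HIV-backbone luciferase pseudovirions bearing EBOV GP. Entry quantified by luciferase signal, normalized to virus-alone cells. IC50 from logistic regression of dose-response curves.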

| Compound | CC50 [1] | selectivity ratio [2] | selectivity ratio [3] | IC50 [4] |
| --- | --- | --- | --- | --- |
| Cc1c(Cc2ccc(-c3ccc(Cl)cc3)cc2)c(=O)oc2cc(OCC(O)CN3CCC(C(N)=O)CC3)ccc12 (configuration not stated) | 32.9 µM | 22.9 | 31.8 | 1.4 µM |
| Cc1c(Cc2ccc(Br)cc2)c(=O)oc2cc(OCC(O)CN3CCC(C(N)=O)CC3)ccc12 (configuration not stated) | > 100 µM | > 111 | 85.7 | 0.9 µM |
| Cc1c(Cc2ccccc2)c(=O)oc2cc(OCC(CN3CCC(C(N)=O)CC3)Oc3ccc(F)cc3)ccc12 (configuration not stated) | 66.4 µM | 6.4 | 5.5 | 10.4 µM |
| Cc1c(Cc2ccccc2)c(=O)oc2cc(OCC(CN3CCC(C(N)=O)CC3)Oc3ccc([N+](=O)[O-])cc3)ccc12 (configuration not stated) | 94.8 µM | 5.9 | 11.5 | 16 µM |
| Cc1c(Cc2ccc(F)cc2Cl)c(=O)oc2cc(OCC(O)CN3CCC(C(N)=O)CC3)ccc12 (configuration not stated) | 90.8 µM | 29 | 7.7 | 3.1 µM |
| COC(=O)c1ccc(Cc2c(C)c3ccc(OCC(O)CN4CCC(C(N)=O)CC4)cc3oc2=O)cc1 (configuration not stated) | > 100 µM | > 13.3 | 11 | 7.5 µM |
| Cc1c(Cc2ccc(C(C)(C)C)cc2)c(=O)oc2cc(OCC(O)CN3CCC(C(N)=O)CC3)ccc12 (configuration not stated) | 14.7 µM | 1.3 | 2.5 | 11.7 µM |
| Cc1c(Cc2ccccc2)c(=O)oc2cc(OCC(O)CNCC3CC3)ccc12 (configuration not stated) | > 100 µM | > 33.3 | 31.6 | 3 µM |
